Data as given in ChEMBL document CHEMBL1649480, “Farnesol-induced apoptosis in Candida albicans” (2009).
The source made the active and inactive calls. No cut-off for these calls is given here.

Tests used:
Candida albicans [1] = test: Downregulation of Putative stress response protein expression in Candida albicans SC5314 at 40 uM after 24 hrs by MALDI-TOF MS; format: functional, organism-based
In short: (§1)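 Overnight YNB-glucose SC5314 culture, PBS-washed, adjusted to OD600 0.1 and treated 24 h with 40 or 200 μM farnesol (methanol in controls). Proteomes were compared with untreated cells by 2D SDS-PAGE and MALDI-TOF MS, searched against NCBI nonredundant database. Spots were counted as changed at ≥1.5-fold in three independent experiments.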

Candida albicans [2] = test: Downregulation of Translational elongation factor 1 expression in Candida albicans SC5314 at 40 uM after 24 hrs by MALDI-TOF MS; format: functional, organism-based; in short: as §1
Candida albicans [3] = test: Downregulation of Glyceraldehyde-3-phosphate dehydrogenase expression in Candida albicans SC5314 at 40 uM after 24 hrs by MALDI-TOF MS; format: functional, organism-based; in short: as §1
Candida albicans [4] = test: Downregulation of ATP synthase subunit D expression in Candida albicans SC5314 at 200 uM after 24 hrs by MALDI-TOF MS; format: functional, organism-based; in short: as §1
Candida albicans [5] = test: Downregulation of Heat shock protein 60 expression in Candida albicans SC5314 at 200 uM after 24 hrs by MALDI-TOF MS; format: functional, organism-based; in short: as §1
Candida albicans [6] = test: Downregulation of Pyruvate kinase expression in Candida albicans SC5314 at 200 uM after 24 hrs by MALDI-TOF MS; format: functional, organism-based; in short: as §1
Candida albicans [7] = test: Downregulation of S-adenosylmethionine synthase expression in Candida albicans SC5314 at 200 uM after 24 hrs by MALDI-TOF MS; format: functional, organism-based; in short: as §1
Candida albicans [8] = test: Upregulation of Catalase A expression in Candida albicans SC5314 at 40 uM after 24 hrs by MALDI-TOF MS; format: functional, organism-based; in short: as §1
Candida albicans [9] = test: Upregulation of 6-Phosphogluconate dehydrogenase expression in Candida albicans SC5314 at 40 uM after 24 hrs by MALDI-TOF MS; format: functional, organism-based; in short: as §1
Candida albicans [10] = test: Upregulation of Pyruvate decarboxylase expression in Candida albicans SC5314 at 40 uM after 24 hrs by MALDI-TOF MS; format: functional, organism-based
In short: (§2)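 SC5314 grown overnight at 30°C, 120 rpm, in yeast nitrogen base (pH 7.0) with 50 mM glucose. Cells were washed in PBS and adjusted to OD600 0.1, then treated 24 h with farnesol from a methanol dilution; controls received methanol. Proteomes of treated and untreated cells were compared by 2-D SDS-PAGE and MALDI-TOF MS, with ProFound searches of the NCBI nonredundant database. Spots changed at least 1.5-fold in three independent experiments were counted.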

Candida albicans [11] = test: Upregulation of Aryl-alcohol dehydrogenase expression in Candida albicans SC5314 at 40 uM after 24 hrs by MALDI-TOF MS; format: functional, organism-based; in short: as §1
Candida albicans [12] = test: Upregulation of Heat shock protein 90 expression in Candida albicans SC5314 at 200 uM after 24 hrs by MALDI-TOF MS; format: functional, organism-based; in short: as §1
Candida albicans [13] = test: Upregulation of Putative mitochondrial […] expression in Candida albicans SC5314 at 200 uM after 24 hrs by MALDI-TOF MS; format: functional, organism-based; in short: as §2
Candida albicans [14] = test: Upregulation of Heat shock protein 60 expression in Candida albicans SC5314 at 200 uM after 24 hrs by MALDI-TOF MS; format: functional, organism-based; in short: as §1
Candida albicans [15] = test: Upregulation of Glutathione reductase expression in Candida albicans SC5314 at 200 uM after 24 hrs by MALDI-TOF MS; format: functional, organism-based; in short: as §1
Candida albicans [16] = test: Upregulation of Acetyl-CoA hydrolase/transferase expression in Candida albicans SC5314 at 200 uM after 24 hrs by MALDI-TOF MS; format: functional, organism-based; in short: as §1
Candida albicans [17] = test: Upregulation of NADH-cytochrome b5 reductase expression in Candida albicans SC5314 at 200 uM after 24 hrs by MALDI-TOF MS; format: functional, organism-based; in short: as §2
Candida albicans [18] = test: Induction of ROS accumulation in mitochondria of Candida albicans SC5314 at 100 uM after 3 hrs by Fluorescence analysis; format: functional
In short: (§3)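 Cells were exposed 3 h to 40, 100 or 200 μM farnesol, with methanol control and H2O2 positive control. Washed cells were stained 30 min in the dark with a mix of dichlorodihydrofluorescein diacetate, propidium iodide and calcofluor white, then washed and viewed by confocal microscopy. % green (ROS) cells of all cells was scored, with red (necrotic) cells scored separately.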

Candida albicans [19] = test: Induction of apoptosis in Candida albicans SC5314 assessed as mitochondrial degradation at 100 uM after 3 hrs by Fluorescence analysis; format: functional
In short: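 Farnesol-exposed SC5314 (40, 100, 200 μM; methanol control, H2O2 positive control) stained with a MitoPT mitochondrial permeability transition dye per kit instructions. Cells imaged by confocal microscopy: red mitochondrial aggregates in healthy cells, dispersed green signal in apoptotic cells. Percentage of cells with degradation was recorded.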

Candida albicans [20] = test: Induction of apoptosis in Candida albicans SC5314 assessed as activation of caspase activity at 200 uM after 3 hrs by Fluorescence analysis; format: functional
In short: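 Active caspases in farnesol-exposed cells (40, 100, 200 μM; methanol control, H2O2 positive control) were detected with a FLICA kit per manufacturer. Cells were examined by confocal microscopy, with green-fluorescing cells counted as caspase-positive and unstained cells as nonapoptotic. Percentage of positive cells was recorded.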

Candida albicans [21] = test: Induction of apoptosis in Candida albicans SC5314 at 40 uM after 24 hrs by TUNEL assay; format: functional
In short: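 After 24 h in farnesol (40, 100, 200 μM), cells were PBS-washed, fixed in 4% paraformaldehyde (pH 7.4) 1 h at 20°C, and permeabilized 2 min on ice. They were labeled with 9:1 label:enzyme TUNEL mix 1 h at 37°C in the dark and examined by fluorescence microscopy at 515–565 nm. Flow cytometry counted % positive of 30,000 gated cells, gates set by no-enzyme and DNase-treated controls.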

Candida albicans [22] = test: Increase in MCA1 expression in Candida albicans SC5314 at 40 uM after 4 hrs by quantitative PCR analysis; format: functional
In short: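 Log-phase SC5314 cells were used, pregrown overnight at 30°C and 120 rpm in yeast nitrogen base (pH 7.0) with 50 mM glucose, washed in PBS and set to OD600 0.1. Farnesol (methanol stock) was given for 4 h, with methanol-matched untreated controls. SYBR green qPCR ran 35 cycles with 58°C annealing and a melt-curve check. MCA1 was calculated by 2^−ΔΔCT against ACT1 and RPP2B.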

Candida albicans [23] = test: Induction of apoptosis in Candida albicans SC5314 assessed as cell death level at 100 uM after 3 hrs by Fluorescence analysis; format: functional
In short: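 Washed, OD600 0.1 SC5314 cells (overnight culture at 30°C in YNB pH 7.0 with 50 mM glucose) exposed 3 h to farnesol, with methanol vehicle and H2O2 controls. Stained 30 min in the dark with a mix of dichlorodihydrofluorescein diacetate, propidium iodide and calcofluor white, then PBS-washed. Confocal imaging; red propidium iodide-stained cells scored as a percentage of all cells.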

Candida albicans [24] = test: Induction of ROS accumulation in mitochondria of Candida albicans SC5314 after 3 hrs by Fluorescence analysis; format: functional, organism-based; in short: as §3
Candida albicans [25] = test: Increase in MCA1 expression in Candida albicans SC5314 at 2.5 mM after 4 hrs by quantitative PCR analysis

## CC(C)=CCC/C(C)=C/CC/C(C)=C/CO [FARNESOL]
Candida albicans [1]
  Activity: Active
Candida albicans [2]
  Activity: Active
Candida albicans [3]
  Activity: Active
Candida albicans [4]
  Activity: Active
Candida albicans [5]
  Activity: Active
Candida albicans [6]
  Activity: Active
Candida albicans [7]
  Activity: Active
Candida albicans [8]
  Activity: Active
Candida albicans [9]
  Activity: Active
Candida albicans [10]
  Activity: Active
Candida albicans [11]
  Activity: Active
Candida albicans [12]
  Activity: Active
Candida albicans [13]
  Activity: Active
Candida albicans [14]
  Activity: Active
Candida albicans [15]
  Activity: Active
Candida albicans [16]
  Activity: Active
Candida albicans [17]
  Activity: Active
Candida albicans [18]
  Activity: 80%
Candida albicans [19]
  Activity: 93%
Candida albicans [20]
  Activity: 84%
Candida albicans [21]
  Activity: 2%
Candida albicans [22]
  fold change (FC): 3
Candida albicans [23]
  Activity: 20%
Candida albicans [24]
  Activity: Active
Candida albicans [25]
  Activity: Active
